Assay results taken from ChEMBL document CHEMBL3244282, “Synthesis and evaluation of bis-dipeptide and bis-tripeptide analogues of actinomycin D” (1978).
Calls of active or inactive are those of the source. The calls are words filed in the database; no cut-off is given here. Starred links: 1 amine or outer side, 2 acyl side, 3 side chain; linkers in the order of their positions; H or OH if unused. Positions of bridges follow the written chain, without caps; N, C: chain ends. Non-standard residues stand in square brackets, D forms with d. Residues, ends and D or L forms follow the SMILES beside them. Chains are numbered I, II in the order given. Actinocin(1to9) = Cc1c2oc3c(C)ccc(C(=O)[*:2])c3nc-2c(C(=O)[*:1])c(N)c1=O; NMeV = CN[C@H](C(=O)O)C(C)C; Sar = CNCC(=O)O

Assays:
P388 = experiment: Antitumor activity against mouse P388 cells allografted in CD2F1 mouse assessed as increase in life span at 25 mg/kg administered daily for 9 days; assay type: functional
How it was run: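 P-388 leukaemia in CD2F1 mice, screened by the NCI Drug Research and Development Program. Dosing was by daily injection for 9 days, up to 25 mg/kg per injection. The read-out was increased life span (ILS), with ILS >25% taken as the minimum for activity.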

Calf thymus DNA [1] = experiment: Binding affinity to calf thymus DNA assessed as hypochromic shift after 30 mins by spectral analysis; assay type: nucleic-acid assay; details: Bos taurus
Calf thymus DNA [2] = experiment: Binding affinity to calf thymus DNA assessed as isosbestic point after 30 mins by spectral analysis; assay type: nucleic-acid assay; details: Bos taurus
Calf thymus DNA [3] = experiment: Binding affinity to calf thymus DNA assessed as bathochromic shift after 30 mins by spectral analysis; assay type: nucleic-acid assay; details: Bos taurus
Calf thymus DNA [4] = experiment: Binding affinity to calf thymus DNA assessed as reduction in absorbance after 30 mins by spectral analysis; assay type: nucleic-acid assay; design: scale not given: the % may be the effect or the level left; details: Bos taurus
Calf thymus DNA [5] = experiment: Binding affinity to calf thymus DNA at DNA/drug ratio of 25:1 after 30 mins by ultracentrifugation method; assay type: nucleic-acid assay; details: Bos taurus
How it was run: (§1)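 Drug at about 5×10^-6 M with calf thymus DNA at 0, 1.94, 2.27, 3.35 and 9.45×10^-5 M in pH 7.00 1 M NaCl–0.008 M Tris buffer, equilibrated 30 min, then spun at 150 000g for 6 h at 25 °C. Free drug was measured in the supernatant. Bound drug was measured by dissolving the pellet in 50% DMF and reading A443 against drug in 50% DMF. Repeated at varied drug/DNA ratios.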

Bacillus spizizenii [6] = experiment: Antibacterial activity against Bacillus subtilis ATCC 6633 at 40 ug/ml by cup-plate diffusion assay; assay type: functional; details: read-out: IZ
How it was run: (§2)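 Cup-plate agar diffusion with 6-mm stainless steel cylinders on nutrient agar seeded with B. subtilis ATCC 6633, incubated at 37 °C. Activity is read as the zone of inhibition, compared with actinomycin D standards. On repeat assays, test concentrations were adjusted to give zones of roughly the same size as the standards.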

Bacillus spizizenii [7] = experiment: Antibacterial activity against Bacillus subtilis ATCC 6633 at 40 ug/ml by cup-plate diffusion assay relative to actinomycin D; assay type: functional; how it was run: as §2
Calf thymus DNA [8] = experiment: Binding affinity to calf thymus DNA after 30 mins by ultracentrifugation method; assay type: nucleic-acid assay; details: Bos taurus; how it was run: as §1
Bacillus spizizenii [9] = experiment: Antibacterial activity against Bacillus subtilis ATCC 6633 at 0.65 ug/ml by cup-plate diffusion assay; assay type: functional; details: read-out: IZ; how it was run: as §2
Bacillus spizizenii [10] = experiment: Antibacterial activity against Bacillus subtilis ATCC 6633 at 3.85 ug/ml by cup-plate diffusion assay; assay type: functional; details: read-out: IZ; how it was run: as §2
Calf thymus DNA [11] = experiment: Binding affinity to calf thymus DNA at DNA/drug ratio of 12:1 after 30 mins by ultracentrifugation method; assay type: nucleic-acid assay; details: Bos taurus; how it was run: as §1
Bacillus spizizenii [12] = experiment: Antibacterial activity against Bacillus subtilis ATCC 6633 at 2.35 ug/ml by cup-plate diffusion assay; assay type: functional; details: read-out: IZ; how it was run: as §2
Bacillus spizizenii [13] = experiment: Antibacterial activity against Bacillus subtilis ATCC 6633 at 2.50 ug/ml by cup-plate diffusion assay; assay type: functional; details: read-out: IZ; how it was run: as §2
Bacillus spizizenii [14] = experiment: Antibacterial activity against Bacillus subtilis ATCC 6633 at 5 ug/ml by cup-plate diffusion assay; assay type: functional; details: read-out: IZ; how it was run: as §2
Bacillus spizizenii [15] = experiment: Antibacterial activity against Bacillus subtilis ATCC 6633 at 1.25 ug/ml by cup-plate diffusion assay; assay type: functional; details: read-out: IZ; how it was run: as §2

SMILES | Activity (P388) | Activity (Calf thymus DNA [1]) | Activity (Calf thymus DNA [2]) | Activity (Calf thymus DNA [3]) | Activity (Calf thymus DNA [4]) [%] | Activity (Calf thymus DNA [5]) [%] | zone of inhibition at 40 µg/mL (Bacillus spizizenii [6]) [mm] | Ratio (Bacillus spizizenii [7]) | Ka (Calf thymus DNA [8]) [×10⁶ /M] | zone of inhibition at 0.65 µg/mL (Bacillus spizizenii [9]) [mm] | zone of inhibition at 3.85 µg/mL (Bacillus spizizenii [10]) [mm] | Activity (Calf thymus DNA [11]) [%] | zone of inhibition at 2.35 µg/mL (Bacillus spizizenii [12]) [mm] | zone of inhibition at 2.5 µg/mL (Bacillus spizizenii [13]) [mm] | zone of inhibition at 5 µg/mL (Bacillus spizizenii [14]) [mm] | zone of inhibition at 1.25 µg/mL (Bacillus spizizenii [15]) [mm]
COC(=O)[C@@H]1CCCN1C(=O)[C@H](NC(=O)[C@@H](NC(=O)c1c2nc3c(C(=O)N[C@H](C(=O)N[C@@H](C(=O)N4CCC[C@H]4C(=O)OC)C(C)C)[C@@H](C)O)ccc(C)c3oc-2c(C)c(=O)c1N)[C@@H](C)O)C(C)C | <=25% | inactive | inactive | inactive | – | – | – | – | – | – | – | – | – | – | – | –
Cc1c2oc3c(C)ccc(C(=O)N[C@H](C(=O)N[C@@H](C(=O)NCCO)C(C)C)[C@@H](C)O)c3nc-2c(C(=O)N[C@H](C(=O)N[C@@H](C(=O)NCCO)C(C)C)[C@@H](C)O)c(N)c1=O | <=25% | inactive | inactive | inactive | – | – | – | – | – | – | – | – | – | – | – | –
COC(=O)[C@H](NC(=O)[C@@H](NC(=O)c1c2nc3c(C(=O)N[C@H](C(=O)N[C@@H](C(=O)OC)C(C)C)[C@@H](C)O)ccc(C)c3oc-2c(C)c(=O)c1N)[C@@H](C)O)C(C)C | <=25% | inactive | inactive | inactive | 10 | 30 | 16.6 | 9.6 | – | – | – | – | – | – | – | –
Cc1c2oc3c(C)ccc(C(=O)N[C@H](C(=O)N[C@@H](C(=O)NN)C(C)C)[C@@H](C)O)c3nc-2c(C(=O)N[C@H](C(=O)N[C@@H](C(=O)NN)C(C)C)[C@@H](C)O)c(N)c1=O | <=25% | inactive | inactive | inactive | – | – | – | – | – | – | – | – | – | – | – | –
COC(=O)[C@@H]1CC(=O)CN1C(=O)[C@H](NC(=O)[C@@H](NC(=O)c1c2nc3c(C(=O)N[C@H](C(=O)N[C@@H](C(=O)N4CC(=O)C[C@H]4C(=O)OC)C(C)C)[C@@H](C)O)ccc(C)c3oc-2c(C)c(=O)c1N)[C@@H](C)O)C(C)C | <=25% | inactive | inactive | inactive | – | – | – | – | – | – | – | – | – | – | – | –
COC(=O)[C@H](NC(=O)[C@@H](NC(=O)c1c2nc3c(C(=O)N[C@H](C(=O)N[C@@H](C(=O)OC)C(C)C)[C@@H](C)OC(C)=O)ccc(C)c3oc-2c(C)c(=O)c1N)[C@@H](C)OC(C)=O)C(C)C | <=25% | inactive | inactive | inactive | – | – | – | – | – | – | – | – | – | – | – | –
Cc1c2oc3c(C)ccc(C(=O)N[C@@H]4C(=O)N[C@H](C(C)C)C(=O)N5CCC[C@H]5C(=O)N(C)CC(=O)N(C)[C@@H](C(C)C)C(=O)O[C@@H]4C)c3nc-2c(C(=O)N[C@@H]2C(=O)N[C@H](C(C)C)C(=O)N3CCC[C@H]3C(=O)N(C)CC(=O)N(C)[C@@H](C(C)C)C(=O)O[C@@H]2C)c(N)c1=O [DACTINOMYCIN] (I: T[dV]P[Sar][NMeV] / II: T[dV]P[Sar][NMeV]; ester I:1-I:C, II:1-II:C; linker I:N-II:N via Actinocin(1to9)) | <=25% | Active | Active | Active | 30 | 85 | – | – | 1.56 | 8.5 | 16.6 | 70 | 14.3 | 14.5 | 18.2 | 11.1
CNC(=O)[C@H](NC(=O)[C@@H](NC(=O)c1c2nc3c(C(=O)N[C@H](C(=O)N[C@@H](C(=O)NC)C(C)C)[C@@H](C)O)ccc(C)c3oc-2c(C)c(=O)c1N)[C@@H](C)O)C(C)C | <=25% | inactive | inactive | inactive | – | – | 8.5 | 1.1 | – | – | – | 17 | – | – | – | –
Cc1c2oc3c(C)ccc(C(=O)N[C@H](C(=O)N[C@@H](C(=O)O)C(C)C)[C@@H](C)O)c3nc-2c(C(=O)N[C@H](C(=O)N[C@@H](C(=O)O)C(C)C)[C@@H](C)O)c(N)c1=O | <=25% | inactive | inactive | inactive | – | – | 14.3 | 5.3 | – | – | – | – | – | – | – | –
